Data published in article PMC9257745 (Molecular Pharmaceutics, 2022).
Bridge positions count the residues as written; N and C are the ends.

Experiments:
[1] = test system: trypsin; assay: Tryptic digestion assay; assay type: in vitro ADME; conditions: pH 8
Summary of the method: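 Peptide at 150 μM incubated with trypsin (substrate:enzyme 5000:1) at 37 °C in 100 mM Tris–HCl, pH 8.0. Aliquots taken at intervals and quenched with 1 M HCl. Remaining peptide measured by RP-HPLC and plotted as natural log against time, n = 3.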

[2] = test system: healthy ddy mice; assay: Hypoglycemic effect, blood glucose after subcutaneous administration to mice; assay type: in vivo, mouse; conditions: 38 μg/kg insulin, 16 h-fasted healthy male ddy mice, mean ± S.E of 4–7 experiments
[3] = target: albumin of cynomolgus monkey (Macaca fascicularis, UniProt A2V9Z4); assay type: binding; conditions: yeast-displayed peptide, biotinylated SA, streptavidin-APC, flow cytometer
Chain of albumin of cynomolgus monkey (A2V9Z4 25-608): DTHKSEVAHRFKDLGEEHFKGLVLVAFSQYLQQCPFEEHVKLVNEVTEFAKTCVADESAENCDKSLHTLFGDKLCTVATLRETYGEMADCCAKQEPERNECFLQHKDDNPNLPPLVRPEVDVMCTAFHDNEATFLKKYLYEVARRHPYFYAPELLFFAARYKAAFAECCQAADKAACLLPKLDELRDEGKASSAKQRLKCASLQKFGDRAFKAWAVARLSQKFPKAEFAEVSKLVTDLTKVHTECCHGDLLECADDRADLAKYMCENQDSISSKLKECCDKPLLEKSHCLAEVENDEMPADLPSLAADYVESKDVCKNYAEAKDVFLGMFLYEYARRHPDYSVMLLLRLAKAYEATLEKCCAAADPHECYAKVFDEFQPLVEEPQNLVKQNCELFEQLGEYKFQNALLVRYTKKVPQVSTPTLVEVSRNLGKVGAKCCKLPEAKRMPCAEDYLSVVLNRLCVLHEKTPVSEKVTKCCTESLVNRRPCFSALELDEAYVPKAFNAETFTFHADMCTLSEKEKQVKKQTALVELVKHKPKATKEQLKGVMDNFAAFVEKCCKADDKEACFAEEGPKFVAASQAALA
Summary of the method: (§1)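 Yeast grown in SDCAA at 30 °C for 16 h, then in SG/RCAA at 20 °C for 24 h to display the peptide. Cells labelled 1 h with mouse anti-FLAG and biotinylated albumin, washed in PBST, then stained 1 h with Alexa-488 goat anti-mouse IgG (display) and streptavidin-APC (albumin binding). Fluorescence read by flow cytometry.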

[4] = target: fatty acid-free HSA (Homo sapiens, UniProt P02768); assay: SPR binding to immobilized HSA; conditions: fatty acid-free HSA immobilized on CM5 sensor chip
[5] = target: mouse SA (MSA) (Mus musculus, UniProt P07724); assay: FACS binding specificity of peptide-displayed yeast cells, mouse albumin; conditions: biotinylated SA, streptavidin-APC, flow cytometer
Chain of mouse SA (MSA) (P07724 25-608): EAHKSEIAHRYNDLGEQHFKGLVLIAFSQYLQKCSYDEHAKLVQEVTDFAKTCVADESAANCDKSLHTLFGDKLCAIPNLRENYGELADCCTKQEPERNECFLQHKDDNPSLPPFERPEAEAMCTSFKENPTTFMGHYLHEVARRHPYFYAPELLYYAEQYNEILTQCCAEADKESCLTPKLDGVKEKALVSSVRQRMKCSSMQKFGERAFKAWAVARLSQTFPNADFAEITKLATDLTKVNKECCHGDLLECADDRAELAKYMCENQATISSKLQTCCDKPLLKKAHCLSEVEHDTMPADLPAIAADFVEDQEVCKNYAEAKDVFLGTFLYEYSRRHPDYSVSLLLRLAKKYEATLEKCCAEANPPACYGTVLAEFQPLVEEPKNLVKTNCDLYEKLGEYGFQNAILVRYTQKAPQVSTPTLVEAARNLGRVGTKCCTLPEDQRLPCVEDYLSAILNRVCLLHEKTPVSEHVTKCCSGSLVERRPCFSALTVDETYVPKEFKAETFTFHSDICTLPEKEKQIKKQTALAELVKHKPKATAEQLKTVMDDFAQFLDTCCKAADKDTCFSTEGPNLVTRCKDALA
Summary of the method: as §1

[6] = target: human SA (HSA) (Homo sapiens, UniProt P02768); assay: FACS binding specificity of peptide-displayed yeast cells, human albumin; conditions: biotinylated SA, streptavidin-APC, flow cytometer
Summary of the method: as §1

[7] = target: albumin of rat (Rattus norvegicus, UniProt P02770); assay: FACS binding specificity of peptide-displayed yeast cells, rat albumin; conditions: biotinylated SA, streptavidin-APC, flow cytometer
Chain of albumin of rat (P02770 25-608): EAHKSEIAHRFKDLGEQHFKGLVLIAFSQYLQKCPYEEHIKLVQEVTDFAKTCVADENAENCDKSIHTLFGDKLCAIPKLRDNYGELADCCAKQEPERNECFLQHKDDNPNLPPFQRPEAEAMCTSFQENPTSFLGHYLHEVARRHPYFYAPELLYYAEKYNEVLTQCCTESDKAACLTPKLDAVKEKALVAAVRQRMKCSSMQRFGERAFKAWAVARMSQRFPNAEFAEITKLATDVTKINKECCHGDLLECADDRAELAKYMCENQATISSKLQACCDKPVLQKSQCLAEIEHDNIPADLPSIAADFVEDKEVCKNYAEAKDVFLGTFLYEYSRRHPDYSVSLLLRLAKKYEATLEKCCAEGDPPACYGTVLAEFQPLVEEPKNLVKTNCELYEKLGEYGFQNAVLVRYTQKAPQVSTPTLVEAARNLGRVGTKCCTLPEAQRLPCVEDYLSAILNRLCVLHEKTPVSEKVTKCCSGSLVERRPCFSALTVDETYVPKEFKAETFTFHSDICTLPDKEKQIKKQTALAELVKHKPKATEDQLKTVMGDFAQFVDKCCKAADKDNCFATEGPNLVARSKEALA
Summary of the method: as §1

Substance: Ac-GVNFGVVLFRGELAALKAKLAALKAY-NH2 (N-terminus assumed) [AY-VE-dN]
- half-life at 150 μM [1]: 6.3 ± 0.4 min

Substance: Ac-ELAALEAELAALEGVNFGVVLFRGELAALKAKLAALKAY-NH2 (N-terminus assumed) [AY-VE-dS]
- half-life at 150 μM [1]: 56 ± 1 min

Substance: insulin: Recombinant human insulin
- Time of peak of hypoglycemic effect after administration [2]: 1 h

Substance: Ac-CAAELAALEAELAALEGVNFGVVLFRGELAALKAKLAALKAYC-NH2 (disulfide 1-43; N-terminus assumed) [AY-VE]
- Binding of yeast clone to albumin of cynomolgus monkey (FACS) [3]: no affinity
- Kd [4]: 65 ± 39 nM
- Binding of yeast clone to albumin of mouse (FACS) [5]: affinity
- Binding of yeast clone to albumin of human (FACS) [6]: affinity
- half-life at 150 μM [1]: 190 ± 10 min
- Binding of yeast clone to albumin of rat (FACS) [7]: no affinity
